# Laboratory results as given in ChEMBL document CHEMBL4229460, “Design and biological evaluation of novel hybrids of 1, 5-diarylpyrazole and Chrysin for selective COX-2 inhibition” (Bioorg Med Chem, 2018).
# How the values were obtained:
# [1] = tested on: HeLa; assay: Disruption of mitochondrial membrane potential in human HeLa cells assessed as intact mitochondrial membrane at 10 uM after 12 hrs by JC1 staining based flow cytometry (reference value: 99.2%); assay type: functional
# [2] = tested on: HeLa; assay: Induction of apoptosis in human HeLa cells assessed as live cells at 5 uM after 24 hrs by Annexin-V-FITC/propidium iodide staining based flow cytometry (reference value: 94.6 to 95.1%); assay type: functional
# How it was run: (§1)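 HeLa seeded at 2 × 10⁵ cells/well. Dose series was 0, 1.25, 2.5, 5 and 10 μM for 24 h; time course was 5 μM for 12, 24, 36 or 48 h. Trypsinized and washed in ice-cold PBS, then stained in binding buffer with Annexin V-FITC and PI for 10 min in the dark. Flow cytometry scored early (Annexin⁺/PI⁻) and late (Annexin⁺/PI⁺) apoptotic cells.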
# [3] = tested on: B16-F10; assay: Antiproliferative activity against mouse B16F10 cells after 48 hrs by MTT assay; assay type: functional, cell-based; settings: B16-F10, 48 h
# How it was run: (§2)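 Cells kept in DMEM with 10% FBS, penicillin/streptomycin, 37 °C, 5% CO₂. Seeded at 5 × 10⁴ cells/well and allowed to adhere 12 h. Exposed to 0, 0.1, 1, 10 and 100 μM (final) for 48 h. Viability read by MTT reduction at OD 570 nm with 630 nm reference. IC50 reported as mean ± SD of three independent experiments.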
# [4] = tested on: HeLa; assay: Induction of apoptosis in human HeLa cells assessed as early apoptotic cells at 2.5 uM after 24 hrs by Annexin-V-FITC/propidium iodide staining based flow cytometry (reference value: 2.98%); assay type: functional; how it was run: as §1
# [5] = tested on: HeLa; assay: Induction of apoptosis in human HeLa cells assessed as live cells at 5 uM after 48 hrs by Annexin-V-FITC/propidium iodide staining based flow cytometry (reference value: 95.1%); assay type: functional; how it was run: as §1
# [6] = tested on: HeLa; assay: Disruption of mitochondrial membrane potential in human HeLa cells assessed as collapse of the mitochondrial membrane potential at 5 uM after 12 hrs by JC1 staining based flow cytometry (reference value: 0.768%); assay type: functional
# [7] = tested on: HeLa; assay: Induction of apoptosis in human HeLa cells assessed as live cells at 5 uM after 12 hrs by Annexin-V-FITC/propidium iodide staining based flow cytometry (reference value: 95.1%); assay type: functional; how it was run: as §1
# [8] = tested on: HeLa; assay: Induction of apoptosis in human HeLa cells assessed as early apoptotic cells at 5 uM after 12 hrs by Annexin-V-FITC/propidium iodide staining based flow cytometry (reference value: 1.24%); assay type: functional; how it was run: as §1
# [9] = tested on: HeLa; assay: Induction of apoptosis in human HeLa cells assessed as necrotic cells at 5 uM after 12 hrs by Annexin-V-FITC/propidium iodide staining based flow cytometry (reference value: 1.12%); assay type: functional; how it was run: as §1
# [10] = tested on: HeLa; assay: Induction of apoptosis in human HeLa cells assessed as early apoptotic cells at 1.25 uM after 24 hrs by Annexin-V-FITC/propidium iodide staining based flow cytometry (reference value: 2.98%); assay type: functional; how it was run: as §1
# [11] = tested on: HeLa; assay: Disruption of mitochondrial membrane potential in human HeLa cells assessed as intact mitochondrial membrane at 2.5 uM after 12 hrs by JC1 staining based flow cytometry (reference value: 99.2%); assay type: functional
# [12] = tested on: HeLa; assay: Disruption of mitochondrial membrane potential in human HeLa cells assessed as collapse of the mitochondrial membrane potential at 10 uM after 12 hrs by JC1 staining based flow cytometry (reference value: 0.768%); assay type: functional
# [13] = tested on: HeLa; assay: Induction of apoptosis in human HeLa cells assessed as late apoptotic cells at 5 uM after 12 hrs by Annexin-V-FITC/propidium iodide staining based flow cytometry (reference value: 2.57%); assay type: functional; how it was run: as §1
# [14] = tested on: HeLa; assay: Cell cycle arrest in human HeLa cells assessed as accumulation at S phase at 1.25 uM after 24 hrs by propidium iodide staining based flow cytometry (reference value: 18.16%); assay type: functional
# [15] = tested on: HeLa; assay: Cell cycle arrest in human HeLa cells assessed as accumulation at G1 phase after 24 hrs by propidium iodide staining based flow cytometry; assay type: functional
# [16] = tested on: HeLa; assay: Induction of apoptosis in human HeLa cells assessed as live cells at 2.5 uM after 24 hrs by Annexin-V-FITC/propidium iodide staining based flow cytometry (reference value: 94.6%); assay type: functional; how it was run: as §1
# [17] = tested on: HeLa; assay: Disruption of mitochondrial membrane potential in human HeLa cells after 12 hrs by JC1 staining based flow cytometry; assay type: functional, cell-based
# [18] = tested on: HeLa; assay: Induction of apoptosis in human HeLa cells assessed as necrotic cells at 1.25 uM after 24 hrs by Annexin-V-FITC/propidium iodide staining based flow cytometry (reference value: 0.242%); assay type: functional; how it was run: as §1
# [19] = tested on: HeLa; assay: Induction of apoptosis in human HeLa cells assessed as necrotic cells at 10 uM after 24 hrs by Annexin-V-FITC/propidium iodide staining based flow cytometry (reference value: 0.242%); assay type: functional; how it was run: as §1
# [20] = tested on: HeLa; assay: Induction of apoptosis in human HeLa cells assessed as late apoptotic cells at 5 uM after 24 hrs by Annexin-V-FITC/propidium iodide staining based flow cytometry (reference value: 1.72 to 2.57%); assay type: functional; how it was run: as §1
# [21] = tested on: HeLa; assay: Cell cycle arrest in human HeLa cells assessed as accumulation at S phase at 10 uM after 24 hrs by propidium iodide staining based flow cytometry (reference value: 18.16%); assay type: functional
# [22] = species: Homo sapiens; assay: Selectivity index, ratio of IC50 for COX1 (unknown origin) to ratio of IC50 for COX2 (unknown origin)
# How it was run: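 Enzyme ELISA kit: COX-1 or COX-2 preincubated with compound at 0, 1, 10 or 100 μM for 10 min at 37 °C in 0.1 M Tris-HCl pH 8.0, 5 mM EDTA, 2 mM phenol, 1 μM heme. Started with 100 μM arachidonic acid for 2 min at 37 °C, stopped with 1 M HCl. PGH₂ reduced by stannous chloride; PGF2α read by enzyme immunoassay at 450 nm. Index taken as the ratio of the COX IC50 values.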
# [23] = tested on: HeLa; assay: Induction of apoptosis in human HeLa cells assessed as early apoptotic cells at 5 uM after 48 hrs by Annexin-V-FITC/propidium iodide staining based flow cytometry (reference value: 1.24%); assay type: functional; how it was run: as §1
# [24] = tested on: HeLa; assay: Cell cycle arrest in human HeLa cells assessed as accumulation at G2/M phase at 2.5 uM after 24 hrs by propidium iodide staining based flow cytometry (reference value: 21.45%); assay type: functional
# [25] = tested on: HeLa; assay: Induction of apoptosis in human HeLa cells assessed as early apoptotic cells at 10 uM after 24 hrs by Annexin-V-FITC/propidium iodide staining based flow cytometry (reference value: 2.98%); assay type: functional; how it was run: as §1
# [26] = tested on: HeLa; assay: Induction of apoptosis in human HeLa cells assessed as late apoptotic cells at 1.25 uM after 24 hrs by Annexin-V-FITC/propidium iodide staining based flow cytometry (reference value: 1.72%); assay type: functional; how it was run: as §1
# [27] = tested on: HeLa; assay: Induction of apoptosis in human HeLa cells assessed as necrotic cells at 2.5 uM after 24 hrs by Annexin-V-FITC/propidium iodide staining based flow cytometry (reference value: 0.242%); assay type: functional; how it was run: as §1
# [28] = tested on: A549; assay: Antiproliferative activity against human A549 cells after 48 hrs by MTT assay; assay type: functional, cell-based; settings: A549, 48 h; how it was run: as §2
# [29] = tested on: HeLa; assay: Cell cycle arrest in human HeLa cells assessed as accumulation at G2/M phase at 5 uM after 24 hrs by propidium iodide staining based flow cytometry (reference value: 21.45%); assay type: functional
# [30] = tested on: HeLa; assay: Induction of apoptosis in human HeLa cells assessed as early apoptotic cells at 5 uM after 24 hrs by Annexin-V-FITC/propidium iodide staining based flow cytometry (reference value: 1.24 to 2.98%); assay type: functional; how it was run: as §1
structure (smiles),measurement,setting,value
COc1ccc(-c2cc(COC(=O)COc3cc(O)c4c(=O)cc(-c5ccccc5)oc4c3)nn2-c2ccc(C)cc2)cc1,Activity,[1],86.5%
same,Activity,[2],43.7 - 57.3%
same,IC50,[3],10.4 µM
same,Activity,[4],16.6%
same,Activity,[5],18.1%
same,Activity,[6],9.32%
same,Activity,[7],67.7%
same,Activity,[8],22.7%
same,Activity,[9],1.71%
same,Activity,[10],12.6%
same,Activity,[11],93.4%
same,Activity,[12],13.3%
same,Activity,[13],7.07%
same,Activity,[14],17.96%
same,Activity,[15],Dose-dependent effect
same,Activity,[16],74.5%
same,Activity,[17],Dose-dependent effect
same,Activity,[18],1.18%
same,Activity,[19],0.325%
same,Activity,[20],0.9 - 7.15%
same,Activity,[21],14.82%
same,Ratio IC50,[22],206
same,Activity,[23],73.2%
same,Activity,[24],9.58%
same,Activity,[25],36.8%
same,Activity,[26],5.16%
same,Activity,[27],0.332%
same,IC50,[28],6.41 µM
same,Activity,[29],8.16%
same,Activity,[30],31.6 - 34.7%
